Active and inactive are the calls of the source. No cut-off for these calls is given here.
Experiments:
[1] = Half-life estimated in human plasma; format: ADME
How it was run: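 Compounds incubated in human plasma. Breakdown followed by TLC separation, and half-life estimated from this.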

CEM-c113 [2] = assay: Antiviral activity measured in lymphocytic cell line (CEM-C113) infected with HIV-1 cell free supernatants; format: functional, cell-based; details: Homo sapiens
How it was run: (§1)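 CEM-Cl13 T-lymphoblastoid cells in RPMI 1640 with 5% heat-inactivated FCS at 37 °C, 5% CO2. Wells seeded with 10000 cells and given compound dilutions in triplicate (DMF stock diluted in water, at most 0.1% DMF final). Infected with HIV-1 LAV-Bru cell-free supernatant at 50-250 times the minimal infecting dose, cultured 7 days. MTT viability read at 540 nm. EC50 is the dose giving 50% protection from CPE. SI is IC50/EC50.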

[3] = molecular target: Human immunodeficiency virus type 1 reverse transcriptase (Human immunodeficiency virus 1) (UniProt Q72547); assay: Selectivity index expressed as ratio of IC50 (CEM-C113) to EC50 from RT assay
How it was run: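 HIV-1 LAV-Bru cell-free supernatant used to infect CEM-Cl13 cells (10000/well, triplicate compound dilutions, 7-day culture). EC50 is 50% reduction of RT activity. SI is the ratio of the mock-infected MTT IC50 to this EC50.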

[4] = Selectivity index expressed as ratio of IC50 (CEM-C113) to EC50 from MTT assay; format: functional; how it was run: as §1
CEM-c113 [5] = assay: Effective concentration that reduces HIV-induced cytopathic effect by 50% was determined by MTT assay.; format: functional, cell-based; details: Homo sapiens; how it was run: as §1
[6] = Selectivity index expressed as ratio of IC50 (CEM-C113) to EC50 from MTT assay; inactive; format: functional; how it was run: as §1

CCCCCCCCCCCCCCCC(=O)OCC1C=CC(n2cc(C)c(=O)[nH]c2=O)O1 (centres undefined)
half-life [1]: 4 h | IC50 (CEM-c113 [2]): 4 µM | Selectivity index [3]: 50 | Selectivity index [4]: 40 | EC50 (CEM-c113 [5]): 0.1 µM

CCCCCCCCCCCCCCCCNC(=O)OCC1C=CC(n2cc(C)c(=O)[nH]c2=O)O1 (centres undefined)
half-life [1]: > 24 h | IC50 (CEM-c113 [2]): > 20 µM | Selectivity index [6]: inactive | EC50 (CEM-c113 [5]): > 20 µM

Cc1cn(C2C=CC(COP(=O)(O)OCC3C=CC(n4cc(C)c(=O)[nH]c4=O)O3)O2)c(=O)[nH]c1=O (centres undefined)
half-life [1]: > 24 h | IC50 (CEM-c113 [2]): 100 µM | Selectivity index [3]: 2000 | Selectivity index [4]: 5000 | EC50 (CEM-c113 [5]): 0.02 µM

CCCCCCCCCCCCCCCCOC(=O)OCC1C=CC(n2cc(C)c(=O)[nH]c2=O)O1 (centres undefined)
half-life [1]: > 24 h | IC50 (CEM-c113 [2]): > 20 µM | Selectivity index [4]: > 66 | EC50 (CEM-c113 [5]): 0.3 µM

CCCCCCCCCCCCCCCCOP(=O)(O)OCC1C=CC(n2cc(C)c(=O)[nH]c2=O)O1 (centres undefined)
half-life [1]: > 24 h | IC50 (CEM-c113 [2]): 10 µM | Selectivity index [3]: 50 | Selectivity index [4]: 83 | EC50 (CEM-c113 [5]): 0.12 µM

CCCCCCCCCCCCCCCCOP(=O)(OCCC#N)OCC1C=CC(n2cc(C)c(=O)[nH]c2=O)O1 (centres undefined)
half-life [1]: 12 h | IC50 (CEM-c113 [2]): 17 µM | Selectivity index [4]: 4 | EC50 (CEM-c113 [5]): 4.3 µM

Cc1cn(C2C=CC(COP(=O)(OCCC#N)OCC3C=CC(n4cc(C)c(=O)[nH]c4=O)O3)O2)c(=O)[nH]c1=O (centres undefined)
half-life [1]: 12 h | IC50 (CEM-c113 [2]): 17 µM | Selectivity index [4]: 17 | EC50 (CEM-c113 [5]): 1 µM

Cc1cn([C@H]2C=C[C@@H](CO)O2)c(=O)[nH]c1=O [STAVUDINE]
IC50 (CEM-c113 [2]): 10 µM | Selectivity index [3]: 200 | Selectivity index [4]: 125 | EC50 (CEM-c113 [5]): 0.08 µM

Cc1cn([C@H]2C[C@H](N=[N+]=[N-])[C@@H](CO)O2)c(=O)[nH]c1=O [ZIDOVUDINE]
IC50 (CEM-c113 [2]): 20 µM | Selectivity index [3]: 2000 | Selectivity index [4]: 3330 | EC50 (CEM-c113 [5]): 0.006 µM

From ChEMBL document CHEMBL1126627, “Synthesis and anti-HIV evaluation of D4T and D4T 5'-monophosphate prodrugs” (J Med Chem, 1993)
